In ChEMBL document CHEMBL4038284, “Synthesis of novel quinoline-based 4,5-dihydro-1H-pyrazoles as potential anticancer, antifungal, antibacterial and antiprotozoal agents” (Eur J Med Chem, 2017):
Active and inactive are the calls of the source. No cut-off for these calls is given here.

What was measured:
Klebsiella pneumoniae [1] = experiment: Antibacterial activity against ESBL positive Klebsiella pneumoniae ATCC 700603 after 24 hrs by resazurin dye based microdilution assay; assay type: functional; conditions: Klebsiella pneumoniae, 700603, 24 h
Summary of the method: (§1)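 MIC taken as the lowest concentration giving visible inhibition and/or by resazurin (1 mg/mL). Gentamicin was the control. Run in duplicate, repeated at least three times.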

Klebsiella pneumoniae [2] = experiment: Antibacterial activity against carbapenemase positive Klebsiella pneumoniae BAA 1705 after 24 hrs by resazurin dye based microdilution assay; assay type: functional; conditions: BAA 1705, 24 h; summary of the method: as §1
CCRF-CEM = experiment: Growth inhibition of human CCRF-CEM cells at 10 uM incubated for 48 hrs by sulforhodamine B assay; assay type: functional, cell-based
Summary of the method: (§2)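 NCI 60-cell-line screen at a single 10 µM dose. Cells in RPMI-1640 with 5% FBS and 2 mM L-glutamine, pre-incubated 24 h, then treated for 48 h at 37 °C. TCA fixation, sulforhodamine B staining, absorbance at 515 nm. Percentage growth calculated against time-zero and untreated controls.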

K562 = experiment: Growth inhibition of human K562 cells at 10 uM incubated for 48 hrs by sulforhodamine B assay; assay type: functional, cell-based
Summary of the method: (§3)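 NCI 60-line panel, single 10 μM dose. Cells were grown in RPMI-1640 with 5% FBS and 2 mM L-glutamine and pre-incubated 24 h before compound addition (DMSO stock). Exposure was 48 h at 37 °C, 5% CO2. Cells were fixed with cold TCA (10% final), stained with 0.4% SRB, bound dye dissolved in 10 mM Tris base, A515 read. Growth was taken relative to time-zero and untreated control plates.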

RPMI-8226 = experiment: Growth inhibition of human RPMI8226 cells at 10 uM incubated for 48 hrs by sulforhodamine B assay; assay type: functional, cell-based; summary of the method: as §3
SR = experiment: Growth inhibition of human SR cells at 10 uM incubated for 48 hrs by sulforhodamine B assay; assay type: functional, cell-based
Summary of the method: (§4)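 NCI-60 single-dose screen at 10 µM for 48 h. Cells were grown in RPMI-1640 with 5% FBS and 2 mM L-glutamine and preincubated 24 h before compound. Time-zero plates were TCA-fixed at compound addition. After exposure, cells were TCA-fixed, stained with SRB and read at 515 nm. Percentage growth was calculated against time-zero and untreated-control absorbances.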

EKVX = experiment: Growth inhibition of human EKVX cells at 10 uM incubated for 48 hrs by sulforhodamine B assay; assay type: functional, cell-based; summary of the method: as §2
NCI-H23 = experiment: Growth inhibition of human NCI-H23 cells at 10 uM incubated for 48 hrs by sulforhodamine B assay; assay type: functional, cell-based; summary of the method: as §3
NCI-H322M = experiment: Growth inhibition of human NCI-H322M cells at 10 uM incubated for 48 hrs by sulforhodamine B assay; assay type: functional, cell-based; summary of the method: as §3
NCI-H460 = experiment: Growth inhibition of human NCI-H460 cells at 10 uM incubated for 48 hrs by sulforhodamine B assay; assay type: functional, cell-based; summary of the method: as §3
HCC 2998 = experiment: Growth inhibition of human HCC2998 cells at 10 uM incubated for 48 hrs by sulforhodamine B assay; assay type: functional, cell-based; summary of the method: as §2
HCT-15 = experiment: Growth inhibition of human HCT15 cells at 10 uM incubated for 48 hrs by sulforhodamine B assay; assay type: functional, cell-based; summary of the method: as §2
SW-620 = experiment: Growth inhibition of human SW620 cells at 10 uM incubated for 48 hrs by sulforhodamine B assay; assay type: functional, cell-based; summary of the method: as §4
SF-295 = experiment: Growth inhibition of human SF295 cells at 10 uM incubated for 48 hrs by sulforhodamine B assay; assay type: functional, cell-based; summary of the method: as §3
SNB-19 = experiment: Growth inhibition of human SNB19 cells at 10 uM incubated for 48 hrs by sulforhodamine B assay; assay type: functional, cell-based; summary of the method: as §4
MDA-MB-435 = experiment: Growth inhibition of human MDA-MB-435 cells at 10 uM incubated for 48 hrs by sulforhodamine B assay; assay type: functional, cell-based; summary of the method: as §3
SK-MEL-2 = experiment: Growth inhibition of human SK-MEL-2 cells at 10 uM incubated for 48 hrs by sulforhodamine B assay; assay type: functional, cell-based; summary of the method: as §4
SK-MEL-5 = experiment: Growth inhibition of human SK-MEL-5 cells at 10 uM incubated for 48 hrs by sulforhodamine B assay; assay type: functional, cell-based; summary of the method: as §4
UACC-257 = experiment: Growth inhibition of human UACC257 cells at 10 uM incubated for 48 hrs by sulforhodamine B assay; assay type: functional, cell-based; summary of the method: as §4
IGROV-1 = experiment: Growth inhibition of human IGROV1 cells at 10 uM incubated for 48 hrs by sulforhodamine B assay; assay type: functional, cell-based; summary of the method: as §3
OVCAR-3 = experiment: Growth inhibition of human OVCAR3 cells at 10 uM incubated for 48 hrs by sulforhodamine B assay; assay type: functional, cell-based; summary of the method: as §3
OVCAR-4 = experiment: Growth inhibition of human OVCAR4 cells at 10 uM incubated for 48 hrs by sulforhodamine B assay; assay type: functional, cell-based; summary of the method: as §3
OVCAR-8 = experiment: Growth inhibition of human OVCAR8 cells at 10 uM incubated for 48 hrs by sulforhodamine B assay; assay type: functional, cell-based; summary of the method: as §3
NCI/ADR-RES = experiment: Growth inhibition of human NCI/ADR-RES cells at 10 uM incubated for 48 hrs by sulforhodamine B assay; assay type: functional, cell-based; summary of the method: as §3
ACHN = experiment: Growth inhibition of human ACHN cells at 10 uM incubated for 48 hrs by sulforhodamine B assay; assay type: functional, cell-based; summary of the method: as §2
Hs-578T = experiment: Growth inhibition of human Hs578T cells at 10 uM incubated for 48 hrs by sulforhodamine B assay; assay type: functional, cell-based; summary of the method: as §3
Candida albicans [3] = experiment: Growth inhibition of Candida albicans ATCC 10231 at 250 ug/ml incubated for 48 hrs under dark condition by broth microdilution method relative to control; assay type: functional; conditions: ATCC 10231, 48 h, read-out: GI
Summary of the method: (§5)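 CLSI M27-A3 broth microdilution in RPMI-1640, DMSO ≤1%. Inoculum 1-5 × 10^3 CFU/mL. Incubated 48 h at 30 °C, dark. % inhibition = 100 − (OD405 test − sterility control)/(OD405 growth control − sterility control), with growth and sterility control wells. Triplicate.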

Candida albicans [4] = experiment: Growth inhibition of Candida albicans ATCC 10231 at 31.25 ug/ml incubated for 48 hrs under dark condition by broth microdilution method relative to control; assay type: functional; conditions: ATCC 10231, 48 h, read-out: GI; summary of the method: as §5
Candida albicans [5] = experiment: Growth inhibition of Candida albicans ATCC 10231 at 7.8 ug/ml incubated for 48 hrs under dark condition by broth microdilution method relative to control; assay type: functional; conditions: ATCC 10231, 48 h, read-out: GI; summary of the method: as §5
Cryptococcus neoformans [6] = experiment: Growth inhibition of Cryptococcus neoformans ATCC 32264 at 125 ug/ml incubated for 48 hrs under dark condition by broth microdilution method relative to control; assay type: functional; conditions: ATCC 32264, 48 h, read-out: GI; summary of the method: as §5
Cryptococcus neoformans [7] = experiment: Growth inhibition of Cryptococcus neoformans ATCC 32264 at 3.4 ug/ml incubated for 48 hrs under dark condition by broth microdilution method relative to control; assay type: functional; conditions: ATCC 32264, 48 h, read-out: GI
U-937 = experiment: Cytotoxicity against human U937 cells after 72 hrs by MTT assay; assay type: cell-based; conditions: u-937, 72 h
Summary of the method: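 Exponentially growing U-937 at 1 × 10^5 cells/mL in RPMI-1640 with 10% FBS were exposed to 200, 50, 12.5 and 3.125 µg/mL for 72 h at 37 °C, 5% CO2. MTT for 3 h, stopped with isopropanol/SDS, formazan read at 570 nm, blank-corrected. LC50 by Probit from % viability against untreated cells. Triplicate, at least two independent experiments.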

SMILES: Clc1ccc(C2=NN(c3ccc(Cl)cc3)C(c3cccc(Nc4ccnc5cc(Cl)ccc45)c3)C2)cc1 (centres undefined)
- MIC (Klebsiella pneumoniae [1]): > 1000 µg/mL
- MIC (Klebsiella pneumoniae [2]): > 1000 µg/mL
- growth inhibition (GI) (CCRF-CEM): inactive
- growth inhibition (GI) (K562): inactive
- growth inhibition (GI) (RPMI-8226): inactive
- growth inhibition (GI) (SR): inactive
- growth inhibition (GI) (EKVX): inactive
- growth inhibition (GI) (NCI-H23): inactive
- growth inhibition (GI) (NCI-H322M): inactive
- growth inhibition (GI) (NCI-H460): inactive
- growth inhibition (GI) (HCC 2998): inactive
- growth inhibition (GI) (HCT-15): inactive
- growth inhibition (GI) (SW-620): inactive
- growth inhibition (GI) (SF-295): inactive
- growth inhibition (GI) (SNB-19): inactive
- growth inhibition (GI) (MDA-MB-435): inactive
- growth inhibition (GI) (SK-MEL-2): inactive
- growth inhibition (GI) (SK-MEL-5): inactive
- growth inhibition (GI) (UACC-257): inactive
- growth inhibition (GI) (IGROV-1): inactive
- growth inhibition (GI) (OVCAR-3): inactive
- growth inhibition (GI) (OVCAR-4): inactive
- growth inhibition (GI) (OVCAR-8): inactive
- growth inhibition (GI) (NCI/ADR-RES): inactive
- growth inhibition (GI) (ACHN): inactive
- growth inhibition (GI) (Hs-578T): inactive
- inhibition of growth at 250 µg/mL (Candida albicans [3]): 40.4%
- inhibition of growth at 31.25 µg/mL (Candida albicans [4]): 7.02%
- inhibition of growth at 7.8 µg/mL (Candida albicans [5]): 2.96%
- inhibition of growth at 125 µg/mL (Cryptococcus neoformans [6]): 46%
- inhibition of growth at 3.4 µg/mL (Cryptococcus neoformans [7]): 17.4%
- LC50 (U-937): > 200 µg/mL

SMILES: Clc1ccc(C2=NN(c3cc(Cl)cc(Cl)c3)C(c3cccc(Nc4ccnc5cc(Cl)ccc45)c3)C2)cc1 (centres undefined)
- MIC (Klebsiella pneumoniae [1]): > 1000 µg/mL
- MIC (Klebsiella pneumoniae [2]): > 1000 µg/mL
- growth inhibition (GI) (CCRF-CEM): inactive
- growth inhibition (GI) (K562): inactive
- growth inhibition (GI) (RPMI-8226): inactive
- growth inhibition (GI) (SR): inactive
- growth inhibition (GI) (EKVX): inactive
- growth inhibition (GI) (NCI-H23): inactive
- growth inhibition (GI) (NCI-H322M): inactive
- growth inhibition (GI) (NCI-H460): inactive
- growth inhibition (GI) (HCC 2998): inactive
- growth inhibition (GI) (HCT-15): inactive
- growth inhibition (GI) (SW-620): inactive
- growth inhibition (GI) (SF-295): inactive
- growth inhibition (GI) (SNB-19): inactive
- growth inhibition (GI) (MDA-MB-435): inactive
- growth inhibition (GI) (SK-MEL-2): inactive
- growth inhibition (GI) (SK-MEL-5): inactive
- growth inhibition (GI) (UACC-257): inactive
- growth inhibition (GI) (IGROV-1): inactive
- growth inhibition (GI) (OVCAR-3): inactive
- growth inhibition (GI) (OVCAR-4): inactive
- growth inhibition (GI) (OVCAR-8): inactive
- growth inhibition (GI) (NCI/ADR-RES): inactive
- growth inhibition (GI) (ACHN): inactive
- growth inhibition (GI) (Hs-578T): inactive
- inhibition of growth at 250 µg/mL (Candida albicans [3]): 35%
- inhibition of growth at 31.25 µg/mL (Candida albicans [4]): 13.6%
- inhibition of growth at 7.8 µg/mL (Candida albicans [5]): 6.01%
- inhibition of growth at 125 µg/mL (Cryptococcus neoformans [6]): 4.65%
- inhibition of growth at 3.4 µg/mL (Cryptococcus neoformans [7]): 0%
- LC50 (U-937): > 200 µg/mL
